Assay [1] is described as follows: reducers of endogenous Her2 protein level, primary screen, SKBR3 breast tumor cells, AlphaScreen, ATP viability (AID 461;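 active = Her2 level under about 52% in both replicate screens, with viability over 70% of control, limit read from the data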;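 as to Her2 level: lower value means less Her2 protein in the cells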;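 as to viability: percent of carrier control wells set as 100% viability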). To be noted: 18-24 h, measured here: SKBR3 viability, ATP luminescence, at 10 µM. For orientation: Alpha assays give light when donor and acceptor beads are brought close together.
For assay [2], the target named is Receptor tyrosine-protein kinase erbB-2 (Homo sapiens) (UniProt P04626). Described as above. The settings on record: 18-24 h, at 10 µM, stronger effect = lower value.
Chain of Receptor tyrosine-protein kinase erbB-2 (Homo sapiens) (P04626 whole entry, looked up): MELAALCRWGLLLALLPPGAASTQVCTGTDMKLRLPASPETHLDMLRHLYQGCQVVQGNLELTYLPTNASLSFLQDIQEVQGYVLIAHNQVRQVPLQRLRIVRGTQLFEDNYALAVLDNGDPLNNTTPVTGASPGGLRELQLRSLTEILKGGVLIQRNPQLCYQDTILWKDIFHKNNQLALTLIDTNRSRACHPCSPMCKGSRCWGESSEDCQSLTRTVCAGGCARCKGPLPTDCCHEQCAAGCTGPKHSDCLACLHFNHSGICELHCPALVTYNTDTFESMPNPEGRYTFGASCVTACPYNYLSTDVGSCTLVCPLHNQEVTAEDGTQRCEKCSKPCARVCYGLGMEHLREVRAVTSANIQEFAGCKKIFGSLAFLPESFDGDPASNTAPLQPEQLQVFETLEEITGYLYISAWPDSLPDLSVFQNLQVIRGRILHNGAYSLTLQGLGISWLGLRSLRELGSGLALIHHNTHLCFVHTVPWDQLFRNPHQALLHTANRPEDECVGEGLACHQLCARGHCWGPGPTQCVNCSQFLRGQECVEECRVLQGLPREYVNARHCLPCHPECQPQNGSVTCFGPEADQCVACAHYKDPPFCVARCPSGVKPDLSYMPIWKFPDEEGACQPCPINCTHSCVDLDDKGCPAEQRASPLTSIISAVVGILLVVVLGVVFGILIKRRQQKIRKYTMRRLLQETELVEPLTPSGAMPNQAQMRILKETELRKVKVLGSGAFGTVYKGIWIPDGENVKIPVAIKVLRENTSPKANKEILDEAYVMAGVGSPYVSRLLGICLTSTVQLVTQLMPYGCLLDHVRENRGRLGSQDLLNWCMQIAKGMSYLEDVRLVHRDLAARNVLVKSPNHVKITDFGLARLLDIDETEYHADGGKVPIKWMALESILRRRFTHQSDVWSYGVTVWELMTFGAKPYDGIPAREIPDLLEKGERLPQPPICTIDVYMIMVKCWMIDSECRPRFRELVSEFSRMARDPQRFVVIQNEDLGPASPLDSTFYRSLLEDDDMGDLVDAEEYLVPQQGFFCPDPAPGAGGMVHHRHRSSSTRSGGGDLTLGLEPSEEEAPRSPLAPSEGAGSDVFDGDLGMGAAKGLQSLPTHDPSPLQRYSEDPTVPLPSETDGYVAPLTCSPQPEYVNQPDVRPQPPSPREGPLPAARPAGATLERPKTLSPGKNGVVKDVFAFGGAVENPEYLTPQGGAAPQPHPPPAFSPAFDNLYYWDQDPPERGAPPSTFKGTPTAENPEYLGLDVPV
The nature of assay [3]: SK-BR-3 cell growth inhibitors, pilot screen, 24 h, human (AID 572;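 active = viability at or below 10% of carrier control in both of two separate runs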;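 also: compound exposure lasted between 18 and 24 h rather than exactly 24 h; 100% = carrier-treated control wells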). To be noted: SK-BR-3 viability, CellTiter-Glo luminescence, at 10 µM, stronger effect = lower value. (In ATP-based viability assays light output follows the ATP content of the culture.)
Assay [4] is described as follows: HUVEC growth inhibition – cell-based, human, primary screen (AID 575;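 active = viability at or below 30% in both replicate assays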;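 also: 100% = median of untreated cell wells with 0.1% DMSO on each plate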). The settings on record: HUVEC proliferation, CellTiter-Glo luminescence, 72 h; at 10 µM; stronger effect = lower value. The procedure, abridged: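 Test system: primary human umbilical vein endothelial cells; medium: endothelial basal medium with 2% FBS plus growth supplements; dosing: 10 µM compound only; times: 72 h treatment at 37 °C; signal: CTG luminescence; read-out: % viability relative to median vehicle-well signal on each plate; control set: vehicle and MePR control wells; plate: 384-well, collagen-coated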

A short description of assay [5]: growth inhibitors of H69AR lung tumor, primary screen, human, duplicate replicates (AID 580).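 Also: 100% = mean luminescence of untreated wells and 0% = no signal.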 The settings on record: H69AR lung tumor cells viability, ATP luminescence, 72 h; at 10 µM; stronger effect = lower value.
Assay [6] in a line: reversal of MRP1-mediated doxorubicin resistance, pilot screen, H69AR cells, doxorubicin co-treatment (AID 601;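 active = viability loss from added drug above about 55%, and viability with drug at most 40%, in both replicates, limit read from the data, passing the limit was not always enough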). The settings on record: CellTiter-Glo, 72 h, at 10 µM; for differential viability (reversal): stronger effect = higher value.
A short description of assay [7]: 384-well plate pilot, post-Golgi transport modulator project, inhibition of yeast transport mutant growth (AID 636; in the data active = inhibition above about 31%). To be noted: absorbance 615 nm, about 18 h, stronger effect = higher value.
Assay [8] is described as follows: growth suppression of yeast trafficking mutant, preliminary HTS, modulators of trafficking downstream of Golgi apparatus project, 1536-format plate, OD 615 nm (AID 637; in the data active = inhibition above about 30%). The settings on record: yeast transport mutant growth, absorbance 615 nm, 18 h; stronger effect = higher value.
[9] abbreviates: H69AR cells + 2 uM doxorubicin, measured here: viability with 2 uM doxorubicin, stronger effect = lower value.
Where [10] appears, read: H69AR cells, compound alone cytotoxicity.

Activity calls are given as the source filed them.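 The calls were made as follows, unless noted: active = viability at or under a set limit in both replicates, limit being median viability minus 3 SD (cut at about 48% in these data, passing the limit was not always enough); inconclusive = at or under the limit in just one replicate; inactive = at or above the limit in both replicates.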

`Nc1nonc1-c1noc(-c2ccccc2Br)n1`: the viability was 112% in assay [1]; 112% (inactive) in assay [3]; 54.7% (inactive) in assay [4]; 95.1% (inactive) in assay [5]; 92% in assay [6] (setting [9]); 95.1% in assay [6] (setting [10]). For the same molecule, the Her2 level in assay [2] was 76.5% (inactive). Further, the differential viability (reversal) in assay [6] (H69AR cells + 2 uM doxorubicin) was 3.17% (inactive). Also, the inhibition was -6.62% (inactive) in assay [7] and 5.67% (inactive) in assay [8].
On to `CCOc1cc(C2NC(=O)N(C)C(C)=C2C(=O)OC)cc(Br)c1O` (stereo not given), for which the viability in assay [1] is 112%; in assay [3], 112% (inactive); in assay [4], 69.9% (inactive); in assay [5] it was 93.8% (inactive); in assay [6] (setting [9]), 72.6%; in assay [6] (setting [10]), 93.8%. Besides, in assay [2], the Her2 level is 79.5% (inactive). For the same molecule, the differential viability (reversal) in assay [6] (H69AR cells + 2 uM doxorubicin) is 21.3% (inactive). For the same molecule, the inhibition in assay [7] was -4.73% (inactive); in assay [8], 4.44% (inactive).
For the molecule `Cn1cccc1-c1nc2ccc(NC(=O)c3ccco3)cc2[nH]1`, the viability is 114% in assay [1]; 114% (inactive) in assay [3]; 120% (inactive) in assay [4]; 77% (inactive) in assay [5]; 81.4% in assay [6] (setting [9]); 77% in assay [6] (setting [10]). The Her2 level in assay [2] was 93% (inactive). Besides, the differential viability (reversal) in assay [6] (H69AR cells + 2 uM doxorubicin) was -4.33% (inactive). Also, the inhibition in assay [7] was -2.76% (inactive); in assay [8], -3.65% (inactive).
As for `COC(=O)c1oc2ccc(OC)cc2c1N`, the viability is 107% in assay [1]; 107% (inactive) in assay [3]; 82.4% (inactive) in assay [4]; 100% (inactive) in assay [5]; 86.2% in assay [6] (setting [9]); 100% in assay [6] (setting [10]). Besides, in assay [2], the Her2 level was 88% (inactive). Further, the differential viability (reversal) in assay [6] (H69AR cells + 2 uM doxorubicin) is 13.9% (inactive). In addition, the figures for the inhibition in assay [7] and in assay [8] were -2.53% (inactive) and -4.84% (inactive), respectively.
For the molecule `COc1c2ccoc2nc2c(OC)c(OCC(O)C(C)(C)O)ccc12` (stereo not given), the viability was 100% in assay [1]; 100% (inactive) in assay [3]; 94.4% (inactive) in assay [4]; 95.4% (inactive) in assay [5]; 93.2% in assay [6] (setting [9]); 95.4% in assay [6] (setting [10]). In addition, the Her2 level in assay [2] was 97.5% (inactive). Moreover, the differential viability (reversal) in assay [6] (H69AR cells + 2 uM doxorubicin) is 2.17% (inactive). Also, the inhibition is -2.8% (inactive) in assay [7] and 3.39% (inactive) in assay [8].
As to `CCOC(=O)c1cc2ccc(OC)c(OC)c2c(=O)s1`, the viability in assay [1] was 98.5%; in assay [3], 98.5% (inactive); in assay [4], 83.9% (inactive); in assay [5], 83.5% (inactive); in assay [6] (setting [9]), 83.6%; in assay [6] (setting [10]), 83.5%. Besides, in assay [2], the Her2 level is 94% (inactive). The differential viability (reversal) in assay [6] (H69AR cells + 2 uM doxorubicin) was -0.1% (inactive). Further, the inhibition in assay [7] was 0.78% (inactive); in assay [8] it was -7% (inactive).
For the molecule `CCOc1ccc(C(CC(=O)O)NC(=O)c2ccco2)cc1OC` (stereo not given), the viability was 102% in assay [1]; 102% (inactive) in assay [3]; 104% (inactive) in assay [4]; 94.2% (inactive) in assay [5]; 92.3% in assay [6] (setting [9]); 94.2% in assay [6] (setting [10]). For the same molecule, the Her2 level in assay [2] was 102% (inactive). Besides, the differential viability (reversal) in assay [6] (H69AR cells + 2 uM doxorubicin) was 1.89% (inactive). Also, the results for the inhibition in assay [7] and in assay [8] were -6.76% (inactive) and -1.33% (inactive), respectively.
Turning to `CC1Cc2ccccc2N1Cc1cc(=O)n2ccsc2n1` (stereo not given), the viability in assay [1] was 102%; in assay [3], 102% (inactive); in assay [4], 80.4% (inactive); in assay [5], 74.7% (inactive); in assay [6] (setting [9]), 92.6%; in assay [6] (setting [10]), 74.7%. Also, in assay [2], the Her2 level is 78.5% (inactive). The differential viability (reversal) in assay [6] (H69AR cells + 2 uM doxorubicin) was -17.9% (inactive). Besides, the inhibition was -2.99% (inactive) in assay [7] and -6.98% (inactive) in assay [8].
Regarding `O=C(Cc1ccc(Br)cc1)N1CCCCCC1`, the viability in assay [1] is 108%; in assay [3], 108% (inactive); in assay [4], 115% (inactive); in assay [5] it was 97.9% (inactive); in assay [6] (setting [9]), 89.6%; in assay [6] (setting [10]) it was 97.9%. Besides, the Her2 level in assay [2] was 106% (inactive). Also, the differential viability (reversal) in assay [6] (H69AR cells + 2 uM doxorubicin) was 8.29% (inactive). The inhibition is -4.08% (inactive) in assay [7] and -0.49% (inactive) in assay [8].
For `COc1cc2c(cc1OC)C(c1ccccc1O)N(C1CC(=O)N(c3ccccc3)C1=O)CC2` (stereo not given), the viability in assay [1] is 113%; in assay [3], 113% (inactive); in assay [4] it was 97.7% (inactive); in assay [5], 99.8% (inactive); in assay [6] (setting [9]), 81.5%; in assay [6] (setting [10]), 99.8%. In addition, the Her2 level in assay [2] is 96.5% (inactive). Also, the differential viability (reversal) in assay [6] (H69AR cells + 2 uM doxorubicin) was 18.3% (inactive). For the same molecule, the inhibition in assay [7] was -4.42% (inactive); in assay [8], -5.08% (inactive).
Turning to `CC1CCc2cc(F)cc3c(O)c(C(=O)Nc4cnccn4)c(=O)n1c23` (stereo not given), the viability was 97.5% in assay [1]; 97.5% (inactive) in assay [3]; 99.9% (inactive) in assay [4]; 92.8% (inactive) in assay [5]; 94.2% in assay [6] (setting [9]); 92.8% in assay [6] (setting [10]). Moreover, the Her2 level in assay [2] is 82.5% (inactive). In addition, the differential viability (reversal) in assay [6] (H69AR cells + 2 uM doxorubicin) was -1.42% (inactive). Moreover, the inhibition in assay [7] is -0.92% (inactive); in assay [8], 4.52% (inactive).
Take `CCOC(=O)CN1CC23C=CC(O2)C(C(=O)NCc2ccc(F)cc2)C3C1=O` (stereo not given): the viability in assay [1] is 88%; in assay [3], 88% (inactive); in assay [4] it was 102% (inactive); in assay [5] it was 98.9% (inactive); in assay [6] (setting [9]) it was 86.4%; in assay [6] (setting [10]), 98.9%. The Her2 level in assay [2] was 93.5% (inactive). Further, in assay [6] (H69AR cells + 2 uM doxorubicin), the differential viability (reversal) was 12.5% (inactive). The inhibition is -0.38% (inactive) in assay [7] and -0.17% (inactive) in assay [8].
On to `COC(=O)c1cc(OC)c(OC)cc1NC(=O)CC1CCCCC1`, for which the viability was 104% in assay [1]; 104% (inactive) in assay [3]; 99.3% (inactive) in assay [4]; 103% (inactive) in assay [5]; 93.6% in assay [6] (setting [9]); 103% in assay [6] (setting [10]). The Her2 level in assay [2] was 96.5% (inactive). Further, the differential viability (reversal) in assay [6] (H69AR cells + 2 uM doxorubicin) is 9.91% (inactive). Further, the values for the inhibition in assay [7] and in assay [8] were 0.79% (inactive) and -2.9% (inactive), respectively.
Turning to `CN(C)Cc1cn(CCC(=O)O)c2ccccc12`, the viability in assay [1] is 96%; in assay [3] it was 96% (inactive); in assay [4] it was 88.5% (inactive); in assay [5], 101% (inactive); in assay [6] (setting [9]), 98.2%; in assay [6] (setting [10]), 101%. The Her2 level in assay [2] is 106% (inactive). The differential viability (reversal) in assay [6] (H69AR cells + 2 uM doxorubicin) is 2.96% (inactive). The inhibition was -1.22% (inactive) in assay [7] and -1.8% (inactive) in assay [8].
With `COc1ccc(C)cc1S(=O)(=O)N(C)CC(=O)Nc1ccc2c(c1)OCO2`, the viability is 129% in assay [1]; 129% (inactive) in assay [3]; 92.7% (inactive) in assay [4]; 89.2% (inactive) in assay [5]; 88.1% in assay [6] (setting [9]); 89.2% in assay [6] (setting [10]). The Her2 level in assay [2] was 98% (inactive). The differential viability (reversal) in assay [6] (H69AR cells + 2 uM doxorubicin) was 1.07% (inactive). The values for the inhibition in assay [7] and in assay [8] were -4.67% (inactive) and -4.92% (inactive), respectively.
As for `O=C(NCc1ccccn1)c1ccc2nc(-c3ccco3)c(-c3ccco3)nc2c1`, the viability was 101% in assay [1]; 101% (inactive) in assay [3]; 111% (inactive) in assay [4]; 73.8% (inactive) in assay [5]; 79.8% in assay [6] (setting [9]); 73.8% in assay [6] (setting [10]). In addition, the Her2 level in assay [2] is 90.5% (inactive). Moreover, the differential viability (reversal) in assay [6] (H69AR cells + 2 uM doxorubicin) is -5.92% (inactive). In addition, the inhibition is -5.66% (inactive) in assay [7] and 2.13% (inactive) in assay [8].

For orientation: viability means a read-out of living cells in per cent, often relative to untreated cells. A word on the inhibition: it is the change of the read-out against control, counted positive when it falls.
